Source: ChEMBL document CHEMBL1123157, “Thromboxane synthetase inhibitors and antihypertensive agents. 1. N-[(1H-imidazol-1-yl)alkyl]aryl amides and N-[(1H-1,2,4-triazol-1-yl)alkyl]aryl amides” (J Med Chem, 1986)
The source made the active and inactive calls.

Tests used:
[1] = system: Rattus norvegicus; experiment: Antihypertensive activity in spontaneously hypertensive rats at 100 mg/kg po/day for 2 days; type: functional, organism-based; set-up: dose 100 mg/kg
In short: (§1)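 Male 16-week-old Okamoto SHR (mean arterial pressure about 170 mmHg), 1-3 rats per compound. Given by gavage in 2% preboiled starch (50 mg/mL), 100 mg/kg or less, with 0.9% NaCl load (25 mL/kg). Second dose without saline 24 h later. Mean arterial pressure measured 28 h after first dose. Active if ≤116 mmHg in one rat or mean ≤122 mmHg in two.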

[2] = biological target: T1, Thromboxane-A synthase (Rattus norvegicus) (UniProt P49430); experiment: Inhibitory activity for thromboxane synthetase determined by TXB2 levels in platelets from spontaneously hypertensive rats.; set-up: concentration or dose not given beside the values; settings: concentration not given here
T1 sequence (whole entry): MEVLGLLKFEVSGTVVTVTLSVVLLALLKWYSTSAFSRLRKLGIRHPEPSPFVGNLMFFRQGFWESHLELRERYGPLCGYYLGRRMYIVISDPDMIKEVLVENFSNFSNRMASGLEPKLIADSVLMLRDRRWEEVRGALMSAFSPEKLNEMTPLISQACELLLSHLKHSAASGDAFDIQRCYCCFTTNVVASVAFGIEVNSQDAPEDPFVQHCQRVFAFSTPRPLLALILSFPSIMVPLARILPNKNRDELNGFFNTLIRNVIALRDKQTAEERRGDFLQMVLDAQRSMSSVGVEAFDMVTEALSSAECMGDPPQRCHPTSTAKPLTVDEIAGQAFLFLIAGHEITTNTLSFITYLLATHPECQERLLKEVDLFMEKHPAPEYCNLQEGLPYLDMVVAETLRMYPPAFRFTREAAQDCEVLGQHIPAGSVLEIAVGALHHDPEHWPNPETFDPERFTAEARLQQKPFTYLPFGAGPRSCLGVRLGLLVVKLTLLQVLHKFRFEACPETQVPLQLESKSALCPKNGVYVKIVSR
In short: (§2)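 Washed SHR platelets in oxygenated Krebs phosphate buffer, pH 7.4, 4.5-6.0 × 10^4/μL, incubated with vehicle or drug for 10 min at 37 °C. Stopped with ice and citric acid. Supernatant TXB2 measured by RIA; TXB2 in boiled controls subtracted; % inhibition calculated. IC50 read graphically from % inhibition vs log concentration; single-point screen at 10^-4 M.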

[3] = system: Rattus norvegicus; experiment: Antihypertensive activity in spontaneously hypertensive rats tested at 100 mg/kg po/day for 2 days; type: functional, organism-based; set-up: dose 100 mg/kg; in short: as §1
[4] = biological target: T2, Thromboxane-A synthase (Rattus norvegicus, UniProt P49430); experiment: Compound was tested for inhibitory activity against thromboxane synthetase
T2 sequence (P49430 whole entry): T1 sequence (whole entry)
In short: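 Washed SHR platelets in oxygenated Krebs phosphate buffer, pH 7.4, 4.5-6.0 × 10^4/μL, incubated with vehicle or drug for 10 min at 37 °C. Stopped with ice and citric acid. Supernatant TXB2 measured by RIA; TXB2 in boiled controls subtracted; % inhibition calculated.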

[5] = biological target: T2, Thromboxane-A synthase; experiment: compound was tested for inhibitory activity against thromboxane synthetase,; in short: as §2

| Compound | inhibition [2] [%] | IC50 [4] [nM] | IC50 [5] [nM] | Activity [1] | Activity [3] |
| --- | --- | --- | --- | --- | --- |
| Nc1ccc(Cl)cc1C(=O)NCCCn1ccnc1 | 96 |  |  | Active |  |
| C=CCNc1ccc(Cl)cc1C(=O)NCCCn1ccnc1 | 95 |  |  | Active |  |
| O=C(NCCCCCCCCn1ccnc1)c1ccc(Cl)cc1 | 100 | 100 |  | Active |  |
| Cc1cn(CCCNC(=O)c2cccc(Cl)c2)cn1 | 84 |  |  | Active |  |
| O=C(NCCCn1cncn1)c1ccccc1 | 77 |  |  | Active |  |
| Cc1cn(CCCNC(=O)c2ccc(C(F)(F)F)cc2)cn1 | 92 |  |  | Active |  |
| Cc1nccn1CCCNC(=O)c1ccc(Cl)cc1 | 0 |  |  | Active |  |
| Cc1cn(CCCNC(=O)c2ccc(Br)cc2)cn1 | 80 |  |  | Active |  |
| CN(C)c1ccc(C(=O)NCCCn2cncn2)cc1 | 64 |  |  | Active |  |
| Cc1nccn1CCCNC(=O)c1ccc(C(F)(F)F)cc1 | 36 |  |  | Active |  |
| Cc1cn(CCCNC(=O)c2ccc(Cl)cc2)cn1 | 93 |  |  | Active |  |
| O=C(NCCCn1ccnc1)c1cccc(C(F)(F)F)c1 | 100 | 4000 |  | Active |  |
| O=C(NCCCCCn1ccnc1)c1ccc(C(F)(F)F)cc1 | 100 | 700 |  |  | inactive |
| Cc1cn(CCCNC(=O)c2ccc(Cl)c(Cl)c2)cn1 | 90 |  |  | Active |  |
| O=C(NCCCn1cnc(-c2ccccc2)c1)c1ccc(Cl)cc1 | 69 |  |  | Active |  |

Further lines, with some results ahead:

| inhibition [2] [%] | IC50 [4] [nM] | IC50 [5] [nM] | Compound | Activity [1] | Activity [3] |
| --- | --- | --- | --- | --- | --- |
| 75 |  |  | O=C(Cc1cccc(Cl)c1)NCCCn1ccnc1 | Active |  |
| 75 |  |  | O=C(NCCCn1ccnc1)c1cccc(Cl)c1 | Active |  |
| 87 |  |  | O=C(NCCCCn1ccnc1)c1ccc(Br)cc1 | Active |  |
| 58 |  |  | Cc1ccc(CC(=O)NCCCn2ccnc2)cc1 | Active |  |
| 95 | 5000 |  | O=C(NCCCCn1ccnc1)c1ccc(Cl)cc1 |  | inactive |
| 97 | 550 |  | O=C(NCCCn1ccnc1)c1ccc(I)cc1 |  | inactive |
| 85 |  |  | O=C(NCCCn1ccnc1)c1ccc(Br)cc1 | Active |  |
| 89 |  |  | Nc1ccccc1C(=O)NCCCn1ccnc1 | Active |  |
| 91 |  |  | O=C(NCCCn1ccnc1)c1cccc(Br)c1 | Active |  |
| 98 |  |  | O=C(/C=C/c1ccc(Cl)cc1)NCCCn1ccnc1 | Active |  |
| 100 | 500 |  | CSc1ccc(C(=O)NCCCn2ccnc2)cc1 |  | inactive |
| 100 |  | 5000 | O=C(NCCCCCn1ccnc1)c1ccc(Cl)cc1 |  | inactive |
| 95 |  |  | O=C(NCCCn1ccnc1)c1ccc(Cl)cc1 | Active |  |
| 100 | 800 |  | O=C(NCCCCCCn1ccnc1)c1ccc(Cl)cc1 |  | inactive |
